High-throughput results as filed in PubChem BioAssay.
This is a sample that favours compounds with a hit; in the whole collection about 3.7% have one here.
KCNQ1 pot: human KCNQ1 channel potentiation or activation; CHO-K1 KCNQ1, thallium flux FluxOR fluorescence; stronger effect = higher value; AID 2648; P51787; B-score at 10 µM; actives 0.35% (n = 310,000);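 active means fluorescence ratio B-score, a plate-corrected score, at least three library SD, with initial intensity B-score within 5 SD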
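Assay system: CHO-K1 cells stably expressing KCNQ1. Medium: assay buffer for compound exposure, DMSO matched across wells. Timing: 37 °C overnight plating, 90-min dark dye load, 20-min compound pretreatment. Signal: kinetic FluxOR fluorescence, 10 s baseline plus 110 s post-stimulus.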
KCNK3 block: human KCNK3 channel inhibition, primary screen; CHO-KCNK3 thallium flux, FluxOR fluorescence; stronger effect = lower value; B-score at 10 µM; actives 0.84% (n = 340,000);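 active means B-score under library mean minus 4 SD, starting fluorescence ratio at most library mean plus 5 SD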;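 further: more negative B-score means stronger inhibition of thallium flux through KCNK3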
Target sequence (O14649 whole entry, looked up): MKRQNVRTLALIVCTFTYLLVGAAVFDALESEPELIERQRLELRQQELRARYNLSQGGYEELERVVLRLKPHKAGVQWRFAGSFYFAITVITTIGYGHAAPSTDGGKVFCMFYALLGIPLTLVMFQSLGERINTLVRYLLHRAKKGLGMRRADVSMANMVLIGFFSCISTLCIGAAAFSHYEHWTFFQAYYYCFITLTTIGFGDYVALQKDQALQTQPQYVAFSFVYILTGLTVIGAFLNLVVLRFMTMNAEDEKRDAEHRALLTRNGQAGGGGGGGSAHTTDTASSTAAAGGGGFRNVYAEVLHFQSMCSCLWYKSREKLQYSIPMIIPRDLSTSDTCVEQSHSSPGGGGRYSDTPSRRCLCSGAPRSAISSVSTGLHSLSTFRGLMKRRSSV
hERG rescue: compounds protecting human hERG from proarrhythmic drug block; actives 0.51% (n = 310,000); CHO-hERG, FluxOR thallium flux, dofetilide IC70 present; activation (rescue from dofetilide block), less the hit threshold, % at 10 µM;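 active means activation above the mean of controls blocked by dofetilide plus 5 SD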;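 further: thallium influx through hERG after potassium depolarization seen as dye fluorescence rise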
KCNK9 block: human KCNK9 channel inhibition; Q9NPC2; HEK293 KCNK9, FluxOR thallium flux fluorescence; stronger effect = lower value; B-score at 10 µM; actives 1.2% (n = 310,000);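 active means ratio B-score over 3 SD below the library mean, with starting fluorescence within 5 SD of its mean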;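 further: negative B-score means less thallium flux so channel inhibition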
KCNQ1 block: inhibitors of human KCNQ1 potassium channel | P51787 | CHO-K1 KCNQ1, FluxOR thallium flux fluorescence; stronger effect = higher value | B-score at 10 µM | actives 1.3% (n = 310,000) | AID 2642;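 active means compounds whose thallium flux B-score, printed positive for inhibition, exceeds three library SD while starting fluorescence stays within three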;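 further: channel opened by potassium depolarization with thallium stimulus after 20 min compound exposure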
Kir21 inh: inhibitors of mouse Kir2.1 inward-rectifier potassium channel; B-score at 10 µM; HEK293-Kir2.1, FluxOR thallium flux fluorescence; stronger effect = lower value; actives 0.85% (n = 310,000); P35561;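 active means fluorescence ratio B-score at or below minus 3 SD of library scores, with starting-brightness B-score within 2 SD, cut at about -4.2 in these data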;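 further: channel flux triggered by added potassium and thallium sulfate stimulus; B-score of peak minus minimum fluorescence over baseline after thallium stimulus; more negative B-score means stronger Kir2.1 block with less thallium influx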
KCNK9 inh conf: confirmation of human KCNK9 potassium channel inhibitors; shares compounds with KCNK9 block; HEK293 KCNK9 cells, FluxOR thallium flux fluorescence; actives 43% (n = 4,900); inhibition, % at 10 µM;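 active means thallium signal inhibited by more than 5 SD of the compound-free buffer control wells, on both duplicate plates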;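 further: 0% = assay buffer control wells without compound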
Kir21 sel: mouse Kir2.1 off-target activity of KCNK9 modulators; AID 492993; inhibition, % at 10 µM; Kir2.1 cells, FluxOR thallium flux fluorescence; actives 4% (n = 4,900); shares compounds with KCNK9 block;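 active means thallium signal drop more than 5 SD beyond the mean of the no-compound control wells, seen in both duplicate plates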;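 further: signal is fluorescence rise after thallium addition divided by baseline fluorescence; plate controls were assay buffer only for no effect and full block by chlorpromazine control for full effect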
HEK293 Tl ctr: second check of KCNK9 modulator effects in non-induced HEK293 cells; inhibition, % at 10 µM; actives 40% (n = 4,900); FluxOR thallium flux; shares compounds with KCNK9 block;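 active means thallium signal drop beyond 5 SD of the untreated control mean, on both duplicate plates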;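 further: plate controls were buffer only IC0 wells for no effect and SID17386958 at its maximal inhibitory level for full effect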
Active calls of the source: *; i = inactive; x = no result given; ! = not confirmed by another sample.

SMILES	KCNQ1 pot	KCNK3 block	hERG rescue	KCNK9 block	KCNQ1 block	Kir21 inh	KCNK9 inh conf	Kir21 sel	HEK293 Tl ctr
COc1ccc(N2CCN(C(=O)CSc3nnc4n3C(C)(C)Cc3ccccc3-4)CC2)cc1	i	i	-13	i	i	-0.1	x	x	x
NC1=NC(=O)C(Cc2ccc(Br)cc2)S1 (stereo not drawn)	i	i	-6	i	i	-0.4	x	x	x
CCOC(=O)c1c(NC(=O)CSc2nnc(C)c(=O)[nH]2)sc(C)c1-c1ccc(C)cc1	i	i	-15	i	i	0.03	i	i	i
O=C(NCC1CCCN1S(=O)(=O)c1cccs1)c1cccc(F)c1 (stereo not drawn)	i	i	-12	i	i	-1	x	x	x
COc1ccc2c(c1)C1=NN(/C(C)=C/C(C)=O)C(c3cccc(F)c3)C1CC2 (stereo not drawn)	i	i	-16	-12*	i	-1.7	44%*	i	33%*
COc1ccc(S(=O)(=O)N2CCCc3ccccc32)cc1[N+](=O)[O-]	i	i	-7	i	i	-2.9	x	x	x
CC(=O)N1c2c(cc(Br)cc2S(=O)(=O)N2CCN(c3ccccc3F)CC2)CC1C (stereo not drawn)	i	i	-5	i	i	0.15	x	x	x
Cc1ccc(C(=O)CSC2=C(C#N)C(c3ccco3)C3=C(CC(C)(C)CC3=O)N2)cc1 (stereo not drawn)	i	-10*	-8	-8.4*	i	-0.04	46%*	i	33%*
O=C(Nc1cccc(F)c1)NC1(C(=O)NCC2CCCO2)CCCCC1 (stereo not drawn)	i	i	-7	i	i	0.22	x	x	x
Oc1c(Br)cc(Br)cc1CNc1nccs1	i	i	-8	i	i	1.7	x	x	x
CC(C)/C=C/CN1CCCC(N2CCN(c3cccc(Cl)c3)CC2)C1 (stereo not drawn)	i	i	-10	i	i	-1.8	i	i	i
Cc1cc(C)cc(NC2=CC(=O)CC(c3ccco3)C2)c1 (stereo not drawn)	i	i	-6	-12*	i	0.52	37%*	i	24%*
CSc1ccccc1C(=O)Nc1cc(C)cc(C)c1	i	i	-10	i	i	-1	x	x	x
COc1ccc(F)cc1C(=O)C1CCCN(Cc2c[nH]c3ccccc23)C1 (stereo not drawn)	i	i	-9	i	i	-3	x	x	x
Cc1cccc(NC(=S)N/N=C2/CCCCc3ccccc32)c1	i	i	5.8*	i	i	1.2	i	i	i
CCOC(=O)C1=C(C)N=C2SC(C)C(=O)N2C1c1ccc(OC(C)=O)c(OCC)c1 (stereo not drawn)	i	x	-9	i	i	-1.5	x	x	x
COc1ccc(Br)cc1CNc1ccc(N2CCOCC2)cc1	i	i	-8	i	i	0.48	x	x	x
CCc1ccc(NC(=O)COc2ccc(F)cc2C(=O)c2cnn(-c3ccccc3)c2)cc1	i	i	-10	i	i	-0.45	i	i	i
Cc1cccc(NS(=O)(=O)c2cc3c(cc2C)n(C)c(=O)c(=O)n3C)c1	i	i	-10	i	i	-0.02	x	x	x
COc1ccc(CC(=O)N2CCc3cc(OC)c(OC)cc3C2C)c(OC)c1 (stereo not drawn)	i	i	-5	i	i	-0.4	x	x	x
COc1ccccc1OCC(=O)NNC(=O)C1CCN(c2ncnc3sc(C)c(C)c23)CC1	x	i	x	x	x	x	x	x	x
Cc1onc(-c2c(F)cccc2Cl)c1C(=O)Nc1ccc(Cl)c(S(=O)(=O)N(C)C)c1	x	i	x	x	x	x	x	x	x
Cc1cc(C(=O)N2CCCC(Nc3ccc(F)cc3)C2)n(C)n1 (stereo not drawn)	i	i	-6	i	i	0.89	x	x	x
Cc1cccc(N2CCN(Cc3nc(-c4cccc(Oc5ccccc5)c4)oc3C)CC2)n1	i	i	-17	i	i	0.85	i	i	i
Cc1nnc(SCCCN2C(=O)c3ccccc3C2=O)o1	i	i	-11	i	i	-1.4	x	x	x
SMILES	KCNQ1 pot	KCNK3 block	hERG rescue	KCNK9 block	KCNQ1 block	Kir21 inh	KCNK9 inh conf	Kir21 sel	HEK293 Tl ctr
O=C(COC(=O)Cc1c(Cl)cccc1Cl)Nc1ccc(OC(F)(F)F)cc1	i	i	-9	i	i	-0.32	x	x	x
CN(C)c1cc(N/N=C/c2ccccc2C(F)(F)F)nc(N(C)C)n1	i	i	-13	i	i	2.6	i	i	i
COc1cc(N2CCCC2)c(OC)cc1/C=C(/C#N)c1ccc(F)cc1	i	i	-15	-12*	7*	1.5	50%*	i	66%*
CN(c1ccc([N+](=O)[O-])cc1C(=O)Nc1ccccc1)C1CCCCC1	i	i	-13	-13*	i	-1.1	30%*	i	42%*
CCc1ccccc1NC(=S)N(Cc1ccc(C(=O)O)cc1)Cc1ccc(OC)c(OC)c1	i	i	-10	i	i	0.71	x	x	x
Cc1cc(OCC(=O)NNC(=O)c2cccnc2)cc(C)c1Cl	i	i	-7	i	i	-2.7	x	x	x
Cc1ccc(-c2ccc(C(=O)NCc3ccccc3)o2)c2ccccc12	i	i	-10	i	i	0.21	x	x	x
CCOC(=O)C1=C(C(=O)OCC)N(CC)CCC1=O	x	i	x	x	x	x	x	x	x
CC(C)OP(=O)(c1ccc(N(C)C)cc1)C(Nc1ccccc1)c1ccccc1 (stereo not drawn)	i	i	-10	i	i	0.61	x	x	x
CC(c1ccco1)N(C(=O)CSc1ccc(Br)cc1)c1ccccn1 (stereo not drawn)	i	-9.8*	-15	-8.9*	i	-6.4*	i	37%*	38%*
O=C(COC(=O)c1cc(-c2ccccc2Cl)nc2ccccc12)Nc1ncc(C(F)(F)F)cc1Cl	i	i	-6	i	i	-0.97	x	x	x
COC(=O)C1=C(C)N(Cc2ccccc2)C(=NCC2CC2)N[C@H]1c1ccccc1	x	i	x	x	x	x	x	x	x
